Data taken from ChEMBL document CHEMBL2086314, “Synthesis and anticonvulsant activity of new N-Mannich bases derived from 3-(2-fluorophenyl)- and 3-(2-bromophenyl)-pyrrolidine-2,5-diones. Part II” (Bioorg Med Chem, 2012).
Activity calls are given as the source filed them. The calls are words filed in the database; no cut-off is given here.

Experiments:
[1] = test system: Mus musculus; assay: Anticonvulsant activity in ip dosed CF-1 albino mouse assessed as protection from maximal electric shock-induced seizures measured after 4 hrs; format: functional; settings: read-out: MED
Procedure, shortened: (§1)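 Male CF-1 mice dosed ip at 30, 100 or 300 mg/kg, suspension in 0.5% methylcellulose/water. MES: corneal electrodes primed with electrolyte containing anaesthetic, 50 mA, 60 Hz, 0.2 s. Examined 0.5 and 4 h after dosing. Value is the minimum dose protecting half or more of the animals.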

[2] = test system: Mus musculus; assay: Neurotoxicity in CF-1 albino mouse assessed as motor impairment at 300 mg/kg, ip measured after 0.5 hrs by rotarod test; format: toxicity, organism-based; parameters: dose 300 mg/kg, route intraperitoneal; settings: in vivo
Procedure, shortened: (§2)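 Rotarod neurotoxicity in male CF-1 mice given ip doses of 30, 100 or 300 mg/kg (0.5% methylcellulose suspension), examined 0.5 and 4 h after dosing. Impairment means failing to hold balance on the rod for 1 min. Value is the minimum dose causing toxicity in half or more of the animals; response comments are recorded.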

[3] = test system: Mus musculus; assay: Anticonvulsant activity in CF-1 albino mouse assessed as protection from maximal electric shock-induced seizures at 300 mg/kg, ip measured after 0.5 hrs; format: functional, organism-based; parameters: dose 300 mg/kg; procedure, shortened: as §1
[4] = test system: Mus musculus; assay: Neurotoxicity in CF-1 albino mouse assessed as motor impairment at 300 mg/kg, ip measured after 4 hrs by rotarod test; format: toxicity, organism-based; parameters: dose 300 mg/kg, route intraperitoneal; settings: in vivo; procedure, shortened: as §2
[5] = test system: Mus musculus; assay: Anticonvulsant activity in CF-1 albino mouse assessed as protection against 6 Hz psychomotor seizure at 100 mg/kg, ip measured after 0.25 hrs; format: functional; settings: route intraperitoneal
Procedure, shortened: (§3)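 6-Hz psychomotor seizure in male CF-1 mice, compound suspended in 0.5% methylcellulose/water, given ip (100 or 75 mg/kg). Corneal stimulation with 0.2 ms monopolar rectangular pulses at 6 Hz for 3 s, 32 mA, constant-current device. Protected if normal exploratory behaviour resumes within 10 s. Tested 0.25–4 h after dosing; value is mice protected out of four.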

[6] = test system: Mus musculus; assay: Anticonvulsant activity in CF-1 albino mouse assessed as protection against 6 Hz psychomotor seizure at 100 mg/kg, ip measured after 4 hrs; format: functional; settings: route intraperitoneal; procedure, shortened: as §3
[7] = test system: Mus musculus; assay: Anticonvulsant activity in CF-1 albino mouse assessed as protection against 6 Hz psychomotor seizure at 100 mg/kg, ip measured after 0.5 hrs; format: functional; settings: route intraperitoneal; procedure, shortened: as §3
[8] = test system: Mus musculus; assay: Anticonvulsant activity in CF-1 albino mouse assessed as protection against 6 Hz psychomotor seizure at 100 mg/kg, ip measured after 2 hrs; format: functional; settings: route intraperitoneal; procedure, shortened: as §3
[9] = test system: Mus musculus; assay: Anticonvulsant activity in CF-1 albino mouse assessed as protection against 6 Hz psychomotor seizure at 100 mg/kg, ip measured after 1 hr; format: functional; settings: route intraperitoneal; procedure, shortened: as §3
[10] = test system: Mus musculus; assay: Anticonvulsant activity in CF-1 albino mouse assessed as protection from maximal electric shock-induced seizures at 300 mg/kg, ip measured after 4 hrs; format: functional, organism-based; parameters: dose 300 mg/kg; procedure, shortened: as §1
[11] = test system: Rattus norvegicus; assay: Anticonvulsant activity in Sprague-Dawley rat assessed as protection from maximum electric shock-induced seizures at 30 mg/kg, po measured after 2 hrs; format: functional
Procedure, shortened: (§4)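 Male Sprague–Dawley rats, four per group, given 30 mg/kg orally as a suspension in 0.5% methylcellulose/water. MES stimulus 150 mA, 60 Hz, 0.2 s via corneal electrodes. Tested at 0.25, 0.5, 1, 2 and 4 h; value is rats protected out of four.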

[12] = test system: Mus musculus; assay: Anticonvulsant activity in ip dosed CF-1 albino mouse assessed as protection against subcutaneous pentylenetetrazol-induced seizures measured after 0.5 hrs; format: functional; settings: read-out: MED
Procedure, shortened: (§5)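 scPTZ test in male CF-1 mice. Compound suspended in 0.5% methylcellulose/water, ip at 30, 100 or 300 mg/kg. Pentylenetetrazole 85 mg/kg (CD97, clonic seizures lasting at least 5 s) given subcutaneously at the test time, read at 0.5 and 4 h. Value is the minimum dose protecting half or more of the animals.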

[13] = test system: Mus musculus; assay: Anticonvulsant activity in CF-1 albino mouse assessed as protection against subcutaneous pentylenetetrazol-induced seizures at 300 mg/kg, ip measured after 4 hrs; format: functional, organism-based; parameters: dose 300 mg/kg; procedure, shortened: as §5
[14] = test system: Rattus norvegicus; assay: Anticonvulsant activity in Sprague-Dawley rat assessed as protection from maximum electric shock-induced seizures at 30 mg/kg, po measured after 1 hr; format: functional; procedure, shortened: as §4
[15] = test system: Rattus norvegicus; assay: Anticonvulsant activity in Sprague-Dawley rat assessed as protection from maximum electric shock-induced seizures at 30 mg/kg, po measured after 4 hrs; format: functional; procedure, shortened: as §4
[16] = test system: Rattus norvegicus; assay: Neurotoxicity in Sprague-Dawley rat assessed as motor impairment at 30 mg/kg, po by rotarod test; format: toxicity, organism-based; parameters: dose 30 mg/kg, route oral; settings: in vivo
Procedure, shortened: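 Male Sprague–Dawley rats, four animals, oral 30 mg/kg in 0.5% methylcellulose/water. Motor impairment on the rotarod (failure to keep balance for 1 min) assessed alongside MES at five times from 0.25 to 4 h.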

[17] = test system: Rattus norvegicus; assay: Anticonvulsant activity in Sprague-Dawley rat assessed as protection from maximum electric shock-induced seizures at 30 mg/kg, po measured after 0.25 hrs; format: functional; procedure, shortened: as §4
[18] = test system: Mus musculus; assay: Anticonvulsant activity in ip dosed CF-1 albino mouse assessed as protection from maximal electric shock-induced seizures measured after 0.5 hrs; format: functional; settings: read-out: MED; procedure, shortened: as §1
[19] = test system: Mus musculus; assay: Neurotoxicity in ip dosed CF-1 albino mouse assessed as motor impairment measured after 0.5 hrs by rotarod test; format: toxicity, organism-based; settings: in vivo; procedure, shortened: as §2
[20] = test system: Rattus norvegicus; assay: Anticonvulsant activity in Sprague-Dawley rat assessed as protection from maximum electric shock-induced seizures at 30 mg/kg, po measured after 0.5 hrs; format: functional; procedure, shortened: as §4
[21] = test system: Mus musculus; assay: Anticonvulsant activity in CF-1 albino mouse assessed as protection against subcutaneous pentylenetetrazol-induced seizures at 300 mg/kg, ip measured after 0.5 hrs; format: functional, organism-based; parameters: dose 300 mg/kg; procedure, shortened: as §5
[22] = test system: Rattus norvegicus; assay: Anticonvulsant activity in po dosed maximum electric shock-induced Sprague-Dawley rat assessed as time of peak effect; format: functional
Procedure, shortened: (§6)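 Male Sprague–Dawley rats dosed orally (0.5% methylcellulose suspension). MES 150 mA, 60 Hz, 0.2 s; rotarod impairment is failure to keep balance for 1 min. Groups of eight, at the previously estimated time of peak effect, with doses varied until at least three points fell in the 10–90% range. ED50/TD50 with 95% confidence intervals from regression; PI = TD50/ED50.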

[23] = test system: Rattus norvegicus; assay: Anticonvulsant activity in po dosed Sprague-Dawley rat assessed as protection from maximum electric shock-induced seizures; format: functional; procedure, shortened: as §6
[24] = test system: Mus musculus; assay: Neurotoxicity in CF-1 albino mouse assessed as myoclonic jerks at 300 mg/kg, ip measured after 0.5 hrs by rotarod test; format: toxicity, organism-based; parameters: dose 300 mg/kg, route intraperitoneal; settings: in vivo
[25] = test system: Mus musculus; assay: Anticonvulsant activity in ip dosed CF-1 albino mouse assessed as protection against subcutaneous pentylenetetrazol-induced seizures measured after 4 hrs; format: functional; settings: read-out: MED; procedure, shortened: as §5

| SMILES | minimal effective dose [1] | Activity [2] | Activity [3] | Activity [4] | Activity [10] | further results |
| --- | --- | --- | --- | --- | --- | --- |
| O=C1CC(c2ccccc2Br)C(=O)N1CN1CCN(c2ccc(Cl)cc2)CC1 (racemic) | 300 mg/kg | Non-toxic | inactive | Non-toxic |  |  |
| O=C1CC(c2ccccc2Br)C(=O)N1CN1CCN(c2ccccc2F)CC1 (racemic) |  | Non-toxic | inactive | Non-toxic | inactive | Activity [5]: 0%; Activity [6]: 25%; Activity [7]: 25%; Activity [8]: 25%; Activity [9]: 25% |
| O=C1CC(c2ccccc2Br)C(=O)N1CN1CCOCC1 (racemic) | 100 mg/kg |  |  | Non-toxic |  | Activity [11]: 0%; minimal effective dose [12]: 300 mg/kg; Activity [13]: inactive; Activity [14]: 0%; Activity [15]: 25%; Activity [16]: Non-toxic; Activity [17]: 0%; minimal effective dose [18]: 100 mg/kg; MTC [19]: 300 mg/kg; Activity [20]: 0% |
| O=C1CC(c2ccccc2F)C(=O)N1CN1CCN(C2CCCCC2)CC1 (racemic) |  | Non-toxic | inactive | Non-toxic | inactive | Activity [13]: inactive; Activity [21]: inactive |
| O=C1CC(c2ccccc2Br)C(=O)N1CN1CCN(C2CCCCC2)CC1 (racemic) | 100 mg/kg | Non-toxic | inactive | Non-toxic |  | Activity [11]: 25%; Time [22]: 2 h; ED50 [23]: < 240 mg/kg; Activity [13]: inactive; Activity [14]: 100%; Activity [15]: 25%; Activity [21]: inactive; Activity [16]: Non-toxic; Activity [17]: 50%; Activity [20]: 50% |
| O=C1CC(c2ccccc2Br)C(=O)N1CN1CCN(c2cccc(C(F)(F)F)c2)CC1 (racemic) | 300 mg/kg | Non-toxic | inactive |  |  |  |
| O=C1CC(c2ccccc2F)C(=O)N1CN1CCN(c2ncccn2)CC1 (racemic) | 100 mg/kg |  | inactive | Non-toxic |  | Activity [24]: Toxic; minimal effective dose [12]: 300 mg/kg; Activity [13]: inactive; MTC [19]: 300 mg/kg |
| O=C1CC(c2ccccc2F)C(=O)N1CN1CCN(c2ccccc2F)CC1 (racemic) |  | Non-toxic | inactive | Non-toxic | inactive |  |
| O=C1CC(c2ccccc2F)C(=O)N1CN1CCN(c2ccc(Cl)cc2)CC1 (racemic) | 100 mg/kg | Non-toxic | inactive | Non-toxic |  | Activity [5]: 25%; Activity [11]: 25%; Activity [6]: 0%; Activity [7]: 50%; Activity [8]: 0%; Activity [14]: 0%; Activity [9]: 25%; Activity [15]: 50%; Activity [16]: Non-toxic; Activity [17]: 0%; Activity [20]: 0% |
| O=C1CC(c2ccccc2F)C(=O)N1CN1CCN(c2cccc(Cl)c2)CC1 (racemic) |  | Non-toxic | inactive | Non-toxic | inactive |  |
| CCC1(C)CC(=O)NC1=O (stereo not given) [ETHOSUXIMIDE] |  | Non-toxic | inactive | Non-toxic | inactive | minimal effective dose [25]: 300 mg/kg; minimal effective dose [12]: 100 mg/kg |
| O=C1CC(c2ccccc2Br)C(=O)N1CN1CCN(c2ccccc2Cl)CC1 (racemic) | 300 mg/kg | Non-toxic | inactive | Non-toxic |  |  |
| O=C1CC(c2ccccc2F)C(=O)N1CN1CCN(c2ccccc2Cl)CC1 (stereo not given) |  | Non-toxic | inactive | Non-toxic | inactive |  |
| O=C1CC(c2ccccc2F)C(=O)N1CN1CCN(c2ccccc2)CC1 (racemic) | 300 mg/kg |  | inactive | Non-toxic |  | MTC [19]: 300 mg/kg |
| O=C1CC(c2ccccc2Br)C(=O)N1CN1CCN(c2ccccc2)CC1 (racemic) | 100 mg/kg | Non-toxic | inactive | Non-toxic |  | Activity [5]: 25%; Activity [6]: 50%; Activity [7]: 0%; Activity [8]: 75%; Activity [9]: 50% |
